This is an account of results in ChEMBL document CHEMBL1134519, “Synthesis, nicotinic acetylcholine receptor binding, and antinociceptive properties of 2-exo-2-(2'-substituted 5'-pyridinyl)-7-azabicyclo[2.2.1]heptanes. Epibatidine analogues” (J Med Chem, 2001).

For assay [1], the target named is T1, Neuronal acetylcholine receptor; alpha4/beta2 (Rattus norvegicus, UniProt P09483+P12390). In words: Inhibition of [3H]epibatidine binding at the nicotinic acetylcholine receptor alpha4-beta2 in male rat cerebral cortex. It counts as tissue-based.
For assay [2], the target named is T1, Neuronal acetylcholine receptor; alpha4/beta2. Briefly: Non-specific binding in presence of 300 uM nicotine at nicotinic acetylcholine receptor alpha4-beta2 in rat cerebral cortex membranes. In kind it is cell membranes, Membrane.
Assay [3] has the same target. Briefly: Inhibition of [3H]-nicotine binding at the nicotinic acetylcholine receptor alpha4-beta2. In kind it is protein-complex assay.
The target is the same in assay [4]. Briefly: Inhibition of […] binding at the nicotinic acetylcholine receptor alpha4-beta2 in male rat cerebral cortex. In kind it is tissue-based. The method, boiled down:
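Male rat cerebral cortex homogenate (3 mg wet weight) was incubated with 0.5 nM [3H]epibatidine and 10-12 test concentrations, in buffer at pH 7.4 with 1% DMSO final, for 4 h at room temperature. Nonspecific binding was defined with 300 µM (-)-nicotine. Samples were filtered on PEI-soaked GF/B and counted by scintillation. IC50 came from at least three independent experiments by nonlinear regression, and Ki by Cheng-Prusoff.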

In assay [5] the test system is Mus musculus. In words: Antinociception by tail-flick test in male ICR mice after intrathecal (i.t.) injection, at 32.5 mg/kg. In kind it is functional. The essentials: (§1)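 Male ICR mice injected intrathecally, free-hand between L4 and L6 while unanesthetized. Tail-flick latency was read before treatment (control 2-4 s) and 5 min after injection, with a 10 s cutoff. The result was expressed as %MPE = [(test − control)/(10 − control)] × 100. There were 8-12 mice per dose and at least four doses, and ED50 with 95% CL came from unweighted least-squares linear regression.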
(In general: In hot-plate and tail-flick tests a longer latency is read as antinociception.)

Assay [6] can be described thus: Hill slope value of the compound.
The species named for assay [7] is Mus musculus. Briefly: Antinociception by tail-flick test in male ICR mice after intrathecal (i.t.) injection. It counts as functional. The essentials:
as §1

Assay [8] deals with Mus musculus. Briefly: Antinociception by tail-flick test in male ICR mice after intrathecal (i.t.) injection at 112 mg/kg. It counts as functional. The method, boiled down:
as §1

T1 sequence (P09483 whole entry): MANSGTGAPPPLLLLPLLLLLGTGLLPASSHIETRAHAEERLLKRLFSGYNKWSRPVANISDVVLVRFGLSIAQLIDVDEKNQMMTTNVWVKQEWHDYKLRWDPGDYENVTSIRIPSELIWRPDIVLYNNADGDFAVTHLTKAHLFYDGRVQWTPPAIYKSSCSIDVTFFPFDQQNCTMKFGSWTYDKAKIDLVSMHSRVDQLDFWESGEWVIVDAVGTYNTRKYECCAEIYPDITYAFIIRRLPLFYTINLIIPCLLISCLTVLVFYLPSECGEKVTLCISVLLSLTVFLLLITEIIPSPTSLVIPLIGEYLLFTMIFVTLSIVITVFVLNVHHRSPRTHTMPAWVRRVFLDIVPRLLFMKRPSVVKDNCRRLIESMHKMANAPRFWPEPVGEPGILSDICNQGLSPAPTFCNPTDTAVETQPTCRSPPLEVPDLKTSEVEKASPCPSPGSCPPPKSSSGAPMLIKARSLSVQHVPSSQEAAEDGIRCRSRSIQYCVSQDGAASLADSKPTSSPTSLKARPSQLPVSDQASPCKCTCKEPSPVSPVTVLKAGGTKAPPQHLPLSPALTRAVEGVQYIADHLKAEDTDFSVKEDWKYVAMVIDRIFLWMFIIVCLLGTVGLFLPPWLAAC
T1 sequence (P12390 whole entry): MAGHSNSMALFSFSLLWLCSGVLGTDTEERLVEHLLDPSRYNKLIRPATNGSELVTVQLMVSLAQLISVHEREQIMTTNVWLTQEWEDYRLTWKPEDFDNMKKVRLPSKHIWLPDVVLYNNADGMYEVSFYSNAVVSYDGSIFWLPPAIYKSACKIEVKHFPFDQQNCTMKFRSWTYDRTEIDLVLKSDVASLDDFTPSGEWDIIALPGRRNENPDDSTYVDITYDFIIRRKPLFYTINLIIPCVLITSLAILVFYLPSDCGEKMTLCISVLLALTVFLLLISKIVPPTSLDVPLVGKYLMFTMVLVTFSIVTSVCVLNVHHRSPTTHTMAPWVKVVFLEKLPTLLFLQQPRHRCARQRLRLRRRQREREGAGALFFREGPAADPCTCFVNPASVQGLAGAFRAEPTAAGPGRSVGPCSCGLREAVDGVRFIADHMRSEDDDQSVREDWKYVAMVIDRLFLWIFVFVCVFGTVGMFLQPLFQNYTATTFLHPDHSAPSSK

As for `Ic1ccc(C2CC3CCC2N3)cn1` (stereo not drawn), the Ki in assay [1] amounted to 0.07 nM; in assay [2] it was 0.48 nM. Compound `CN1CCCC1c1ccc(Cl)nc1` (stereo not drawn) yielded an inhibition constant (Ki) in assay [3] of 0.63 nM. Same read-out and setting: for `CN1CCCC1c1ccc(Br)nc1` (stereo not drawn) the value was 0.45 nM. For `O=c1ccc(C2CC3CCC2N3)c[nH]1` (stereo not drawn), the Ki in assay [4] amounted to 107 nM. As for `CN1CCCC1c1ccc(N)nc1` (stereo not drawn), affinity in assay [3] was put at a Ki of 81 nM. The compound `CN(C)c1ccc(C2CC3CCC2N3)cn1` (stereo not drawn) showed an inhibition in vivo at 32.5 mg/kg in the assay on Mus musculus [5] of 10%. Further, the Hill coefficient in assay [6] was determined as 1. `Clc1ccc([C@H]2C[C@@H]3CC[C@H]2N3)cn1` [(-)-EPIBATIDINE] came in with an ED50 in the assay listed under Mus musculus [7] of 0.6 nM mouse-1.

Turning to `c1cncc(C2CC3CCC2N3)c1` (stereo not drawn) [DESCHLOROEPIBATIDINE], the Ki came to 0.02 nM in assay [1] and 0.031 nM in assay [2]. In assay [6], this compound registered a Hill coefficient of 0.8. Moreover, the ED50 in the assay listed under Mus musculus [7] worked out at 0.2 nM mouse-1. Take `Clc1ccc([C@@H]2C[C@H]3CC[C@@H]2N3)cn1` [(+)-EPIBATIDINE]: the ED50 in the assay filed under Mus musculus [7] was 0.5 nM mouse-1. As to `Nc1ccc(C2CC3CCC2N3)cn1` (stereo not drawn), the inhibition in vivo at 112 mg/kg with Mus musculus [8] stood at 27%. In assay [1], this compound showed a Ki of 1.3 nM. The Hill coefficient in assay [6] turned out to be 1.

`CN1CCCC1c1ccc(O)nc1` (stereo not drawn) returned a Ki in assay [3] of 1070 nM.

For `Oc1ccc(C2CC3CCC2N3)cn1` (stereo not drawn), the Hill coefficient in assay [6] was found to be 1. Besides, the ED50 in the assay filed under Mus musculus [7] worked out at 52.4 nM mouse-1.

Consider `Fc1ccc(C2CC3CCC2N3)cn1` (stereo not drawn), for which the Hill coefficient in assay [6] worked out at 0.9. Further, the ED50 in the assay listed under Mus musculus [7] is recorded as 0.31 nM mouse-1. With `CN1CCC[C@H]1c1cccnc1` [NICOTINE], in assay [6], the Hill coefficient is 0.9. In the assay listed under Mus musculus [7], this compound registered an ED50 of 74 nM mouse-1.

For the compound `CN1CCCC1c1ccc(F)nc1` (stereo not drawn), affinity in assay [3] was put at a Ki of 1.03 nM.

The compound `Brc1ccc(C2CC3CCC2N3)cn1` (stereo not drawn) showed a Ki in assay [1] of 0.023 nM. Also, the Hill coefficient in assay [6] amounted to 0.9. This compound gave an ED50 in the assay filed under Mus musculus [7] of 0.33 nM mouse-1.

The Ki is a dissociation constant, usually derived from enzyme kinetics or from competition with a known ligand. In general, inhibition in vivo refers to the percentage by which the read-out fell short of the control. By Hill coefficient is commonly meant the slope factor of the fitted curve.
